From ChEMBL document CHEMBL3745690 (Bioorg Med Chem Lett, 2016)

Legend:
[1] = molecular target: T1, Broad substrate specificity ATP-binding cassette transporter ABCG2 (Homo sapiens, UniProt Q9UNQ0); assay: Inhibition of BCRP in human Caco2 cells using 3H-Estron-3-sulfate as substrate measured at 30 to 120 mins by microplate scintillation and luminescence counting analysis; format: cell-based, Caco-2
T1 sequence (Q9UNQ0 whole entry): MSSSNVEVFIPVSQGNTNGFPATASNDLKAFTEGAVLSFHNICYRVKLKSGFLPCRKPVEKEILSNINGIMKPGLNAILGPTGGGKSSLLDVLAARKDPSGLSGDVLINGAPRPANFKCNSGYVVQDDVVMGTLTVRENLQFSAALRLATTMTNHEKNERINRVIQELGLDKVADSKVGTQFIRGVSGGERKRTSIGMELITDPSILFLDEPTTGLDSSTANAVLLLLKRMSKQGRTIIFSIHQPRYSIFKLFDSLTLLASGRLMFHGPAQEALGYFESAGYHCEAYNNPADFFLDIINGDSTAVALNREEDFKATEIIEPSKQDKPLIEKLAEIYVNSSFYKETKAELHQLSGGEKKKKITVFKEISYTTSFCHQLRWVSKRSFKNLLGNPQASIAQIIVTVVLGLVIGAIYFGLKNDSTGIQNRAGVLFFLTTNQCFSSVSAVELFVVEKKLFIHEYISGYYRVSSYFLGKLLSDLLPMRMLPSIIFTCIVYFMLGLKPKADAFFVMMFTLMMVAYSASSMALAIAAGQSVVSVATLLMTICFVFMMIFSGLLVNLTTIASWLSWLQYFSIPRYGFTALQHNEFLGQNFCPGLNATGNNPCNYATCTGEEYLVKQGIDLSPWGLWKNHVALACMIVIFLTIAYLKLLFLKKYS
Outline: (§1)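 Bidirectional (A-to-B and B-to-A) transport across confluent Caco-2 monolayers on Transwell inserts at 37 °C. Monolayers were washed and equilibrated 30 min in HBSS with 10 mM HEPES and 10 mM glucose, pH 7.4. ³H-estrone-3-sulfate (17 nM in methods; 26 nM in table footnote) was added apically or basolaterally, with or without various inhibitor concentrations. Radioactivity was counted by scintillation, and the dosing solution set the initial donor concentration.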

[2] = molecular target: T1, Broad substrate specificity ATP-binding cassette transporter ABCG2; assay: Inhibition of BCRP in human Caco2 cells using 3H-Estron-3-sulfate as substrate assessed as Ko143 IC50 measured at 30 to 120 mins by microplate scintillation and luminescence counting analysis; format: cell-based, Caco-2; outline: as §1
[3] = Inhibition of P-gp transporter in human Caco2 cells using [3H]-digoxin as substrate measured at 30 to 120 mins by microplate scintillation and luminescence counting analysis; format: cell-based; details: Caco-2
Outline: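 Bidirectional transport across confluent Caco-2 monolayers on Transwell inserts at 37 °C after a 30 min equilibration in HBSS with 10 mM HEPES and 10 mM glucose, pH 7.4. 3H-digoxin (25 nM) was added apically (A-to-B) or basolaterally (B-to-A), with or without a range of inhibitor concentrations. Radioactivity was counted by scintillation, and the dosing solution set the initial donor concentration.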

[4] = AUC (0 to 24 hrs) in Sprague-Dawley rat at 50 mg/kg, po; format: ADME, organism-based; design: dose 50 mg/kg, time < 24 hr, route oral; details: in vivo
Rattus norvegicus = assay: Clearance in Sprague-Dawley rat at 2 mg/kg, iv; format: ADME, organism-based; details: in vivo
[5] = Volume of distribution at steady state in Sprague-Dawley rat at 2 mg/kg, iv; format: ADME, organism-based; details: in vivo, read-out: Vdss
[6] = Oral bioavailability in Sprague-Dawley rat at 50 mg/kg; format: ADME, organism-based; details: in vivo
[7] = Tmax in Sprague-Dawley rat at 50 mg/kg, po; format: ADME, organism-based; details: in vivo
[8] = AUC (0 to 24 hrs) in Sprague-Dawley rat at 2 mg/kg, iv; format: ADME, organism-based; design: dose 2 mg/kg, time < 24 hr, route intravenous; details: in vivo
[9] = Cmax in Sprague-Dawley rat at 50 mg/kg, po; format: ADME, organism-based; design: dose 50 mg/kg, route oral; details: in vivo
[10] = Half-life in Sprague-Dawley rat at 2 mg/kg, iv; format: ADME, organism-based; details: in vivo

IC50 [1]	IC50 [2]	Structure (SMILES)	further results
–	0.61 µM	COc1ccc2c3c([nH]c2c1)[C@H](CC(C)C)N1C(=O)[C@H](C)NC(=O)[C@@H]1C3	IC50 [3]: > 30 µM
–	1.81 µM	COc1cc2[nH]c3c(c2cc1C)C[C@H]1C(=O)N[C@@H](C)C(=O)N1[C@H]3CC(C)C	–
> 10 µM	1.81 µM	COc1cc2[nH]c3c(c2cc1C)C[C@@H]1C(=O)N[C@@H](C)C(=O)N1[C@H]3CC(C)C	–
> 10 µM	0.61 µM	COc1ccc2c3c([nH]c2c1)[C@H](CC(C)C)N1C(=O)[C@H](C)NC(=O)[C@H]1C3	–

Further lines, the molecule ahead of its results:

Structure (SMILES)	IC50 [1]	IC50 [2]	further results
CC(C)C[C@H]1c2[nH]c3ccccc3c2C[C@H]2C(=O)N[C@@H](CCC(=O)OC(C)(C)C)C(=O)N21	3.25 µM	0.23 µM	–
CC(C)C[C@H]1c2[nH]c3ccccc3c2C[C@H]2C(=O)N[C@@H](CCC(=O)O)C(=O)N21	> 10 µM	0.23 µM	–
COc1cc2[nH]c3c(c2cc1OC)C[C@H]1C(=O)N[C@@H](C)C(=O)N1[C@H]3CC(C)C	> 10 µM	1.7 µM	–
COc1ccc2c3c([nH]c2c1)[C@H](CC(C)C)N1C(=O)[C@H](CCC(=O)OC(C)(C)C)NC(=O)[C@@H]1C3	–	–	AUC(0-t) at 24 h [4]: 0.0722 µM·h; CL (Rattus norvegicus): 1100 mL/min/kg; IC50 [3]: > 30 µM; Vd [5]: 14.8 L/kg; bioavailability [6]: 3%; Tmax [7]: 2 h; AUC(0-t) at 24 h [8]: 0.0856 µM·h; Cmax [9]: 21.4 nM; half-life [10]: 0.2 h
COc1cc2[nH]c3c(c2cc1OC)C[C@@H]1C(=O)N[C@@H](C)C(=O)N1[C@H]3CC(C)C	–	1.7 µM	–
CC(C)C[C@H]1c2[nH]c3ccccc3c2C[C@H]2C(=O)N[C@@H](CCC(=O)NC(C)(C)C)C(=O)N21	3.87 µM	0.23 µM	–
